# Test system: not listed separately
# Assay: 50% lethal dose for inhibition of KB cells growth
# Type: cell-based
# Conditions: human, read-out: LD50 (the source's name)
# In short: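 KB cell line growth measured over a dose-response series by the Alamar blue method. The LD50 is the concentration lethal to 50% of KB cells. The highest level tested was 300 μg/mL; ">" means no inhibition at that level.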
row,SMILES,CC50
1,Cc1ccnc(NC(P(=O)(O)O)P(=O)(O)O)c1,127 µM
2,O=P(O)(O)C(O)(Cc1ccccc1)P(=O)(O)O,> 931 µM
3,O=P(O)(O)C(NC1CCCCC1)P(=O)(O)O [(CYCLOHEXYLAMINO)METHYLENEDIPHOSPHONIC ACID],271 µM
4,CCN(CC)C(P(=O)(O)O)P(=O)(O)O [(DIETHYLAMINO)METHYLENEDIPHOSPHONIC ACID],809 µM
5,CC(C)CCNC(P(=O)(O)O)P(=O)(O)O [(ISOPENTYLAMINO)METHYLENEDIPHOSPHONIC ACID],> 1150 µM
6,CCCCCCCCNC(P(=O)(O)O)P(=O)(O)O [(OCTYLAMINO)METHYLENEDIPHOSPHONIC ACID],66.8 µM
7,CCCCCNC(P(=O)(O)O)P(=O)(O)O [(PENTYLAMINO)METHYLENEDIPHOSPHONIC ACID],> 1150 µM
8,CCCCCN(C)CCC(O)(P(=O)(O)O)P(=O)(O)O [IBANDRONIC ACID],10.1 µM
9,NCCCCCC(O)(P(=O)(O)O)P(=O)(O)O [NERIDRONIC ACID],680 µM
10,CN(C)CCC(O)(P(=O)(O)O)P(=O)(O)O [OLPADRONIC ACID],> 1050 µM
11,NCCC(O)(P(=O)(O)O)P(=O)(O)O [PAMIDRONIC ACID],156 µM
12,O=P(O)(O)C(O)(Cc1cccnc1)P(=O)(O)O [RISEDRONIC ACID],249 µM

# Test system: Trypanosoma brucei rhodesiense
# Assay: Percent inhibition of Trypanosoma brucei rhodesiense at 9.27 uM of risedronate along with GPP
# Type: functional
# Conditions: not given
row,SMILES,Inhibition
1,CC(C)=CCC/C(C)=C/COP(=O)(O)OP(=O)(O)O.O=P(O)(O)C(O)(Cc1cccnc1)P(=O)(O)O,83.7%

# Test system: Trypanosoma brucei rhodesiense
# Assay: Log IC50 brucei Trypomastigotes
# Type: functional, organism-based
# Conditions: not given
# In short: (§1)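 Bloodstream-form T. b. rhodesiense trypomastigotes, strain STIB 900, grown in vitro with the bisphosphonate. IC50 taken as the drug concentration that cuts parasite proliferation by 50%.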
row,SMILES,IC50
1,CCCCCCCCNC(P(=O)(O)O)P(=O)(O)O [(OCTYLAMINO)METHYLENEDIPHOSPHONIC ACID],1.7 µM
2,NCCCCCC(O)(P(=O)(O)O)P(=O)(O)O [NERIDRONIC ACID],31.6 µM
3,NCCC(O)(P(=O)(O)O)P(=O)(O)O [PAMIDRONIC ACID],> 100 µM

# Test system: Trypanosoma brucei rhodesiense
# Assay: In vitro rescue of growth inhibition of Trypanosoma brucei rhodesiense [risedronate + farnesol(12.5 ug/mL)]
# Type: functional, organism-based
# Conditions: not given
row,SMILES,IC50
1,CC(C)=CCC/C(C)=C/CC/C(C)=C/CO.O=P(O)(O)C(O)(Cc1cccnc1)P(=O)(O)O,> 83.5 µM

# Test system: Trypanosoma brucei rhodesiense
# Assay: (§2) In vitro rescue of growth inhibition of Trypanosoma uM of compound
# Type: functional
# Conditions: not given
row,SMILES,Inhibition
1,O=P(O)(O)C(O)(Cc1cccnc1)P(=O)(O)O [RISEDRONIC ACID],0%

# Test system: Trypanosoma brucei rhodesiense
# Assay: as §2
# Type: functional
# Conditions: not given
row,SMILES,Inhibition
1,O=P(O)(O)C(O)(Cc1cccnc1)P(=O)(O)O [RISEDRONIC ACID],19.3%

# Test system: Trypanosoma brucei rhodesiense
# Assay: as §2
# Type: functional
# Conditions: not given
# Remark: another data set of the same source
row,SMILES,Inhibition
1,O=P(O)(O)C(O)(Cc1cccnc1)P(=O)(O)O [RISEDRONIC ACID],100%

# Test system: Trypanosoma brucei rhodesiense
# Assay: as §2
# Type: functional
# Conditions: not given
# Remark: another data set of the same source
row,SMILES,Inhibition
1,O=P(O)(O)C(O)(Cc1cccnc1)P(=O)(O)O [RISEDRONIC ACID],23.49%

# Test system: Trypanosoma brucei rhodesiense
# Assay: In vitro rescue of growth inhibition of Trypanosoma uM of risedronate along with farnesol (12.5 ug/mL)
# Type: functional
# Conditions: not given
row,SMILES,Inhibition
1,CC(C)=CCC/C(C)=C/CC/C(C)=C/CO.O=P(O)(O)C(O)(Cc1cccnc1)P(=O)(O)O,0%

# Test system: Trypanosoma brucei rhodesiense
# Assay: as §2
# Type: functional
# Conditions: not given
# Remark: another data set of the same source
row,SMILES,Inhibition
1,O=P(O)(O)C(O)(Cc1cccnc1)P(=O)(O)O [RISEDRONIC ACID],86.49%

# Test system: Trypanosoma brucei rhodesiense
# Assay: Percent inhibition of Trypanosoma brucei rhodesiense at 1.03 uM of risedronate along with GPP
# Type: functional
# Conditions: not given
row,SMILES,Inhibition
1,CC(C)=CCC/C(C)=C/COP(=O)(O)OP(=O)(O)O.O=P(O)(O)C(O)(Cc1cccnc1)P(=O)(O)O,0%

# Test system: Trypanosoma brucei rhodesiense
# Assay: Percent inhibition of Trypanosoma brucei rhodesiense at 27.85 uM of risedronate along with FPP
# Type: functional
# Conditions: not given
row,SMILES,Inhibition
1,CC(C)=CCC/C(C)=C/CC/C(C)=C/COP(=O)(O)OP(=O)(O)O.O=P(O)(O)C(O)(Cc1cccnc1)P(=O)(O)O,25.4%

# Test system: Trypanosoma brucei rhodesiense
# Assay: Percent inhibition of Trypanosoma brucei rhodesiense at 27.85 uM of risedronate along with GPP
# Type: functional
# Conditions: not given
row,SMILES,Inhibition
1,CC(C)=CCC/C(C)=C/COP(=O)(O)OP(=O)(O)O.O=P(O)(O)C(O)(Cc1cccnc1)P(=O)(O)O,100%

# Test system: Trypanosoma brucei rhodesiense
# Assay: Percent inhibition of Trypanosoma brucei rhodesiense at 3.09 uM of risedronate along with GPP
# Type: functional
# Conditions: not given
# In short: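 Rescue assay with bloodstream-form trypomastigotes (strain STIB900) seeded at 1 × 10^5/mL in HMI-18 medium with 20% HIFCS. Bisphosphonate was given as three-fold serial dilutions from 83.5 μM, in triplicate. Geranyl pyrophosphate was added at a final 12.5 μg/mL. Plates were incubated for 72 h at 37 °C in 5% CO2-air, then Alamar Blue was added for 4 h and fluorescence read at 530/585 nm.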
row,SMILES,Inhibition
1,CC(C)=CCC/C(C)=C/COP(=O)(O)OP(=O)(O)O.O=P(O)(O)C(O)(Cc1cccnc1)P(=O)(O)O,44.59%

# Test system: Trypanosoma brucei rhodesiense
# Assay: Percent inhibition of Trypanosoma brucei rhodesiense at 83.54 uM of risedronate along with FPP
# Type: functional
# Conditions: not given
row,SMILES,Inhibition
1,CC(C)=CCC/C(C)=C/CC/C(C)=C/COP(=O)(O)OP(=O)(O)O.O=P(O)(O)C(O)(Cc1cccnc1)P(=O)(O)O,64.24%

# Test system: Trypanosoma brucei rhodesiense
# Assay: Percent inhibition of Trypanosoma brucei rhodesiense at 83.54 uM of risedronate along with GPP
# Type: functional
# Conditions: not given
row,SMILES,Inhibition
1,CC(C)=CCC/C(C)=C/COP(=O)(O)OP(=O)(O)O.O=P(O)(O)C(O)(Cc1cccnc1)P(=O)(O)O,100%

# Test system: Trypanosoma brucei rhodesiense
# Assay: Percent inhibition of Trypanosoma brucei rhodesiense at 9.27 uM of risedronate along with FPP
# Type: functional
# Conditions: not given
row,SMILES,Inhibition
1,CC(C)=CCC/C(C)=C/CC/C(C)=C/COP(=O)(O)OP(=O)(O)O.O=P(O)(O)C(O)(Cc1cccnc1)P(=O)(O)O,0%

# Test system: Trypanosoma brucei rhodesiense
# Assay: 50% inhibitory concentration against Trypanosoma brucei rhodesiense
# Type: functional, organism-based
# Conditions: not given
# In short: as §1
row,SMILES,IC50
1,O=P(O)(O)C(O)(Cc1cccnc1)P(=O)(O)O [RISEDRONIC ACID],4.12 µM

# Test system: Trypanosoma brucei rhodesiense
# Assay: In vitro growth inhibition of Trypanosoma brucei rhodesiense (risedronate + FPP)
# Type: functional, organism-based
# Conditions: not given
row,SMILES,IC50
1,CC(C)=CCC/C(C)=C/CC/C(C)=C/COP(=O)(O)OP(=O)(O)O.O=P(O)(O)C(O)(Cc1cccnc1)P(=O)(O)O,66.8 µM

# Test system: Trypanosoma brucei rhodesiense
# Assay: In vitro growth inhibition of Trypanosoma brucei rhodesiense (risedronate + GPP)
# Type: functional, organism-based
# Conditions: not given
row,SMILES,IC50
1,CC(C)=CCC/C(C)=C/COP(=O)(O)OP(=O)(O)O.O=P(O)(O)C(O)(Cc1cccnc1)P(=O)(O)O,3.71 µM

# Test system: Trypanosoma brucei rhodesiense
# Assay: In vitro growth inhibition of bloodstream-form Trypanosoma brucei rhodesiense Trypomastigotes
# Type: functional, organism-based
# Conditions: not given
# In short: as §1
row,SMILES,IC50
1,Cc1ccnc(NC(P(=O)(O)O)P(=O)(O)O)c1,0.61 µM
2,O=P(O)(O)C(NC1CCCCC1)P(=O)(O)O [(CYCLOHEXYLAMINO)METHYLENEDIPHOSPHONIC ACID],20.9 µM
3,CCN(CC)C(P(=O)(O)O)P(=O)(O)O [(DIETHYLAMINO)METHYLENEDIPHOSPHONIC ACID],34.4 µM
4,CC(C)CCNC(P(=O)(O)O)P(=O)(O)O [(ISOPENTYLAMINO)METHYLENEDIPHOSPHONIC ACID],102 µM
5,CCCCCCCCNC(P(=O)(O)O)P(=O)(O)O [(OCTYLAMINO)METHYLENEDIPHOSPHONIC ACID],1.7 µM
6,CCCCCNC(P(=O)(O)O)P(=O)(O)O [(PENTYLAMINO)METHYLENEDIPHOSPHONIC ACID],50.6 µM
7,CCCCCN(C)CCC(O)(P(=O)(O)O)P(=O)(O)O [IBANDRONIC ACID],0.96 µM
8,NCCC(O)(P(=O)(O)O)P(=O)(O)O [PAMIDRONIC ACID],> 100 µM

# Test system: not listed separately
# Assay: Therapeutic index measured as the ratio of LD50 (KB cells) to IC50 (T.b. rhodesiense)
# Type: cell-based
# Conditions: trypanosoma brucei rhodesiense, KB cells versus T. b. rhodesiense; read-out: TI
# In short: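 KB cell growth inhibition measured by Alamar blue to give LD50, the dose lethal to 50% of cells; highest level tested 300 μg/mL. Index computed as LD50 (KB cells) / IC50 (T. b. rhodesiense).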
row,SMILES,selectivity ratio
1,Cc1ccnc(NC(P(=O)(O)O)P(=O)(O)O)c1,208
2,O=P(O)(O)C(O)(Cc1ccccc1)P(=O)(O)O,> 44
3,O=P(O)(O)C(NC1CCCCC1)P(=O)(O)O [(CYCLOHEXYLAMINO)METHYLENEDIPHOSPHONIC ACID],13
4,CCN(CC)C(P(=O)(O)O)P(=O)(O)O [(DIETHYLAMINO)METHYLENEDIPHOSPHONIC ACID],24
5,CC(C)CCNC(P(=O)(O)O)P(=O)(O)O [(ISOPENTYLAMINO)METHYLENEDIPHOSPHONIC ACID],> 11
6,CCCCCCCCNC(P(=O)(O)O)P(=O)(O)O [(OCTYLAMINO)METHYLENEDIPHOSPHONIC ACID],39
7,CCCCCNC(P(=O)(O)O)P(=O)(O)O [(PENTYLAMINO)METHYLENEDIPHOSPHONIC ACID],> 23
8,CCCCCN(C)CCC(O)(P(=O)(O)O)P(=O)(O)O [IBANDRONIC ACID],10
9,NCCCCCC(O)(P(=O)(O)O)P(=O)(O)O [NERIDRONIC ACID],21
10,CN(C)CCC(O)(P(=O)(O)O)P(=O)(O)O [OLPADRONIC ACID],> 195
11,NCCC(O)(P(=O)(O)O)P(=O)(O)O [PAMIDRONIC ACID],< 2
12,O=P(O)(O)C(O)(Cc1cccnc1)P(=O)(O)O [RISEDRONIC ACID],29

# Test system: Trypanosoma brucei rhodesiense
# Assay: Predicted pIC50 against Trypomastigotes Brucei rhodesiense.
# Type: functional, organism-based
# Conditions: not given
# In short: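 QSAR prediction from a bisphosphonate training set. Structures geometry-optimized by steepest-descent, conjugate-gradient and Newton–Raphson minimization with no internal constraints. Each molecule aligned by rms fit of its P–C–P backbone to the lowest-energy conformer of the template. Models validated by leave-one-out cross-validation.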
row,SMILES,IC50
1,Cc1ccnc(NC(P(=O)(O)O)P(=O)(O)O)c1,0.617 µM
2,O=P(O)(O)C(O)(Cc1ccccc1)P(=O)(O)O,21.4 µM
3,O=P(O)(O)C(NC1CCCCC1)P(=O)(O)O [(CYCLOHEXYLAMINO)METHYLENEDIPHOSPHONIC ACID],20.9 µM
4,CCN(CC)C(P(=O)(O)O)P(=O)(O)O [(DIETHYLAMINO)METHYLENEDIPHOSPHONIC ACID],34.7 µM
5,CC(C)CCNC(P(=O)(O)O)P(=O)(O)O [(ISOPENTYLAMINO)METHYLENEDIPHOSPHONIC ACID],102 µM
6,CCCCCNC(P(=O)(O)O)P(=O)(O)O [(PENTYLAMINO)METHYLENEDIPHOSPHONIC ACID],50.1 µM
7,CCCCCN(C)CCC(O)(P(=O)(O)O)P(=O)(O)O [IBANDRONIC ACID],0.955 µM
8,CN(C)CCC(O)(P(=O)(O)O)P(=O)(O)O [OLPADRONIC ACID],5.37 µM
9,O=P(O)(O)C(O)(Cc1cccnc1)P(=O)(O)O [RISEDRONIC ACID],8.51 µM

# Test system: Trypanosoma brucei rhodesiense
# Assay: as §2
# Type: functional
# Conditions: not given
# Remark: another data set of the same source
row,SMILES,Inhibition
1,O=P(O)(O)C(O)(Cc1cccnc1)P(=O)(O)O [RISEDRONIC ACID],100%

# From ChEMBL document CHEMBL1135583, “Activity of bisphosphonates against Trypanosoma brucei rhodesiense” (J Med Chem, 2002)
